Active and inactive are the calls of the source. No cut-off for these calls is given here.
Key:
A549 = assay: Cytotoxicity against human A549 cells assessed as growth inhibition by MTT assay; format: functional, cell-based
Method in brief: (§1)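 Modified MTT colorimetric assay on human lung adenocarcinoma A549 and human osteosarcoma MG63 cells, with adriamycin as the positive control.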

MG-63 = assay: Cytotoxicity against human MG63 cells assessed as growth inhibition by MTT assay; format: functional, cell-based; method in brief: as §1
Candida albicans [1] = assay: Antifungal activity against Candida albicans Y0109 assessed as growth inhibition by automatic microplate reader analysis; format: functional
Method in brief: (§2)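 Broth microdilution growth read by optical density at 630 nm on a microplate reader. MIC80 was taken as the first well showing roughly 80% growth reduction relative to the drug-free well.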

Aspergillus fumigatus = assay: Antifungal activity against Aspergillus fumigatus 07544 assessed as growth inhibition by automatic microplate reader analysis; format: functional; method in brief: as §2
Nannizzia gypsea = assay: Antifungal activity against Microsporum gypseum Cmccfmza assessed as growth inhibition by automatic microplate reader analysis; format: functional; method in brief: as §2
Nakaseomyces glabratus = assay: Antifungal activity against Candida glabrata 537 assessed as growth inhibition by automatic microplate reader analysis; format: functional; method in brief: as §2
Candida albicans [2] = assay: Antifungal activity against Candida albicans SC5314 assessed as growth inhibition by automatic microplate reader analysis; format: functional; method in brief: as §2
Candida parapsilosis = assay: Antifungal activity against Candida parapsilosis 22019 assessed as growth inhibition by automatic microplate reader analysis; format: functional; conditions: Lodderomyces parapsilosis; method in brief: as §2
Trichophyton rubrum = assay: Antifungal activity against Trichophyton rubrum Cmccftla assessed as growth inhibition by automatic microplate reader analysis; format: functional; method in brief: as §2
Cryptococcus neoformans = assay: Antifungal activity against Cryptococcus neoformans 32609 assessed as growth inhibition by automatic microplate reader analysis; format: functional; method in brief: as §2

Compound	IC50 (A549)	inhibition (MG-63)	MIC80 (Candida albicans [1]) [µg/mL]	MIC80 (Aspergillus fumigatus) [µg/mL]	MIC80 (Nannizzia gypsea) [µg/mL]	MIC80 (Nakaseomyces glabratus) [µg/mL]	MIC80 (Candida albicans [2]) [µg/mL]	MIC80 (Candida parapsilosis) [µg/mL]	inhibition (A549)	MIC80 (Trichophyton rubrum) [µg/mL]	MIC80 (Cryptococcus neoformans) [µg/mL]
COc1cccc2c1C(=O)c1c(O)c3c(c(O)c1C2=O)C[C@@](O)(C(=O)CO)C[C@@H]3O[C@H]1C[C@H](N)[C@H](O)[C@H](C)O1 [DOXORUBICIN]	Not Active	inactive	–	–	–	–	–	–	–	–	–
C[C@@H](O)/C=C/C=C/[C@H]1OC[C@H]2[C@@H](O)[C@@H](O)[C@H](O)C[C@@H]21	–	inactive	> 64	> 64	> 64	> 64	> 64	> 64	inactive	> 64	> 64
C[C@@H](c1ncncc1F)[C@](O)(Cn1cncn1)c1ccc(F)cc1F [VORICONAZOLE]	–	–	0.5	4	0.5	0.25	0.25	2	–	0.125	0.25
C/C=C/C=C/C=C/[C@H]1C[C@@H](O)[C@H](O)[C@H](O)[C@@H]1CO	–	inactive	16	> 64	> 64	> 64	> 64	> 64	inactive	> 64	> 64
CC(=O)N1CCN(c2ccc(OCC3COC(Cn4ccnc4)(c4ccc(Cl)cc4Cl)O3)cc2)CC1 (configuration not stated) [KETOCONAZOLE]	–	–	0.0625	2	0.125	0.125	0.125	0.25	–	0.0625	0.25
CCC(C)n1ncn(-c2ccc(N3CCN(c4ccc(OCC5COC(Cn6cncn6)(c6ccc(Cl)cc6Cl)O5)cc4)CC3)cc2)c1=O (configuration not stated) [ITRACONAZOLE]	–	–	4	32	4	2	4	8	–	2	4
OC(Cn1cncn1)(Cn1cncn1)c1ccc(F)cc1F [FLUCONAZOLE]	–	–	0.25	> 64	8	2	0.25	1	–	1	1
CN(C/C=C/C#CC(C)(C)C)Cc1cccc2ccccc12 [TERBINAFINE]	–	–	> 64	4	0.25	8	64	8	–	1	8
C/C=C/C=C/C=C/[C@H]1C[C@@H](O)[C@H](O)C(=O)[C@@H]1CO	–	inactive	16	> 64	> 64	16	16	16	inactive	16	16
C/C=C/C=C/C=C/[C@H]1C[C@@H](O)C[C@H](O)[C@@H]1CO	–	inactive	16	> 64	16	16	16	16	inactive	8	8

From ChEMBL document CHEMBL3297710, “Polyhydroxy cyclohexanols from a Dendrodochium sp. fungus associated with the sea cucumber Holothuria nobilis Selenka” (J Nat Prod, 2014)
